Compound activity deposited in PubChem by Broad Institute.
NSD2 HMT inh = NSD2 histone methyltransferase inhibitors, primary screen, biochemical, AlphaScreen, single concentration, set 2 | NSD2 peptide methylation, 120 min | inhibition, % at 12.5 µM | 310,000 compounds, 0.54% hits; in the data active = inhibition above about 50%
AF4-AF9 inh = inhibitors of AF4 peptide binding to AF9, primary screen, biochemical, AlphaScreen, biotin-AF4 peptide, FLAG-AF9, single point | Protein AF-9 (Homo sapiens), P42568 | inhibition, % at 10 µM | 350,000 compounds, 0.47% hits;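 active = every replicate reaching a set inhibition limit, whatever the replicate mean, cut at about 25% in these data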;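 also: 0% = plate neutral control median and 100% = total signal loss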
Glyco luc inh = increase of ERlucT glycosylation luciferase signal, primary screen, N-linked glycosylation inhibitor project, D54 ERlucT cells, luminescence, set 2 | D54 ERlucT glycosylation luciferase reporter, 24 h; percent of 100 nM tunicamycin response | reporter increase, % at 12.5 µM | 360,000 compounds, 0.23% hits | AID 588692, 2011;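 active = mean luciferase reporter signal, scaled so untreated is 0 and the glycosylation-blocking control 100, at or above a set limit in every replicate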;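 also: luciferase carries N-glycosylation sites so blocking glycosylation raises the light; 0% = median of neutral control wells and 100% = median of 100 nM tunicamycin wells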
FN deposition inh = inhibitors of fibronectin matrix deposition, primary screen, AH1F cells, Alexa488-fibronectin fluorescence, plate reader | AH1F fibroblasts, overnight | inhibition, % at 12.6 µM | 350,000 compounds, 0.086% hits;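 active = mean inhibition across replicates of 30% or more, regardless of how many single replicates reach that level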;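 also: positive control wells lacked labelled fibronectin entirely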
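Test system: AH1F fibroblast monolayer depositing Alexa488-labelled fibronectin into matrix. Input: 10000 cells per well. Technique: fluorescence, ex 485 nm, em 525 nm. Buffer or medium: DMEM plus 2% serum, read in PBS. Timing: 1 h cell adhesion before compound, then overnight fibronectin incubation. Compound: single dose, pinned. Read-out basis: inhibition from reduced deposited-fibronectin fluorescence.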
RAD52 anneal inh = RAD52 DNA annealing inhibitors, primary screen, biochemical, FRET, single point, set 2. 360,000 compounds, 0.46% hits. recombinant RAD52 DNA annealing, FRET fluorescence. inhibition, % at 18.7 µM. DNA repair protein RAD52 homolog (Homo sapiens), P43351. AID 651710, 2012;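 active = every replicate showing at least 50% inhibition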
Target sequence (P43351 whole entry, looked up): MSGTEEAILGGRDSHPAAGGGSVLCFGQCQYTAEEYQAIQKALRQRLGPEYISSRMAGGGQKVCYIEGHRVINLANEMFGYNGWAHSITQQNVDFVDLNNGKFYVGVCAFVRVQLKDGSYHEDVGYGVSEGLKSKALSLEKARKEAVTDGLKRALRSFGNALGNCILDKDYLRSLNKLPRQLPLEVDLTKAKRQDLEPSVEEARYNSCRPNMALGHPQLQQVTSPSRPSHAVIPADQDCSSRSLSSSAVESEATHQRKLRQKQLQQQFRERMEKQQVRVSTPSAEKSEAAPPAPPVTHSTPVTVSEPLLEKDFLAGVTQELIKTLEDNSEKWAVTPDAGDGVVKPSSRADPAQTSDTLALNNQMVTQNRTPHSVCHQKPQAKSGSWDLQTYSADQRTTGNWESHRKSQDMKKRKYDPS
RAD54 branch = inhibitors of human RAD54 branch migration, primary screen, biochemical, fluorescence, single point; DNA repair and recombination protein RAD54-like (Homo sapiens), Q92698; RAD54 Holliday junction branch migration, FAM/BHQ fluorescence; inhibition, % at 10.4 µM; 360,000 compounds, 0.14% hits; AID 602329, 2012;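 active = mean normalized replicate activity at least 40 and at least half of replicates scoring 40 or more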;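 also: 0% = median of neutral control wells and 100% = median of positive control wells; inhibitors cause a drop in the FAM fluorescence signal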
AlphaScreen art = AlphaScreen signal interference with preloaded methylated product, dose response, artefact control for NSD2 inhibitor project, biochemical, cherry-picked samples; shares compounds with NSD2 HMT inh; AlphaScreen artifact counterscreen, preloaded methylated H4 peptide; AC35, µM (highest dose often 10 µM), for inactives: at the top dose activity change, negative = signal loss; 1,500 compounds, 9.4% hits; AID 1053174, 2014; call rule not given here
Starred values were filed as active, the others as inactive; nt = no result shown. Compounds with a hit are over-represented: about 1.2% of the library has one in this group of screens.

SMILES	NSD2 HMT inh	AF4-AF9 inh	Glyco luc inh	FN deposition inh	RAD52 anneal inh	RAD54 branch	AlphaScreen art
COCCCNC(=O)COc1ccc(Cl)c(C)c1	56*	nt	-1	7	nt	-13	4%
COc1cc(/C=N/N=C2/C(=O)Nc3ccccc32)ccc1O	22	nt	6	3	nt	9	nt
CC(=O)c1ccc(-c2cnc3c(NC=O)cc(-c4ccc(S(C)(=O)=O)cc4)cn23)cc1	-1	0	-8	nt	-57	-7	nt
C[C@H]1CN([C@@H](C)CO)C(=O)c2cccc(NC(=O)Nc3ccc(C(F)(F)F)cc3)c2O[C@H]1CN(C)S(=O)(=O)c1ccc(Cl)cc1	nt	0	nt	nt	11	1	nt
Nc1ccc2c(c1)OCCOCCOCCOCCOCCO2	64*	3	1	0	23	nt	0%
Cc1c(N=NC2=C(O)CC(C)(C)CC2=O)c(=O)n(-c2ccccc2)n1C	96*	-6	2	2	-18	nt	-2%
C[C@@H]1CN([C@H](C)CO)C(=O)c2cc(-c3ccccc3)cnc2O[C@@H]1CN(C)C(=O)c1ccccc1F	nt	-2	nt	-4	9	0	nt
O=C(NNc1cc(N2CCOCC2)nc(N2CCOCC2)n1)c1ccc([N+](=O)[O-])cc1	129*	2	4	10	-27	4	-4%
COc1cccc(C=Nc2ccc(N3CCOCC3)cc2)c1O	1	11	1	5	8	12	nt
CC1=C(C#N)c2nc(N)c(C#N)c(C)c2/C1=C\c1ccc(-c2ccccc2C(=O)O)o1	82*	4	1	-1	-42	nt	-12%
Nc1ccc2nc3c(=O)n(CCc4ccccc4)c(=O)[nH]c3nc2c1	-1	-3	12	-4	-266	-51	nt
N#Cc1ccc(C(=O)OCC(=O)N2CCN(C(=O)c3ccco3)CC2)cc1	1	-2	2	2	-11	-2	nt
CCCc1cc(=O)n(-c2nc3ccccc3s2)[nH]1	79*	-1	-1	-11	-6	-12	1%
C[C@H](CO)N1C[C@H](C)[C@@H](CN(C)Cc2ccc(C(=O)O)cc2)Oc2ccc(NC(=O)CCN3CCOCC3)cc2CC1=O	nt	nt	nt	5	nt	7	nt
CCN1C(=O)c2cccc3c(S(=O)(=O)Nc4ccncc4)ccc1c23	-1	nt	4	nt	nt	-5	nt
COc1c(F)c(F)c(C(=O)Nc2cccc(Cl)c2N2CCOCC2)c(F)c1F	56*	nt	-3	nt	nt	-1	0%
O=C(O)CC1S/C(=N/N=C/c2ccc(-c3ccccc3[N+](=O)[O-])o2)NC1=O (centres undefined)	91*	nt	8	-5	nt	-11	1%
O=C(c1cccc(Br)c1)N1CCCc2ccccc21	2	0	0	-6	-3	3	nt
CN1[C@@H]2Cn3c(ccc(-c4ccncc4)c3=O)[C@H]1[C@@H](C(=O)NC1CCCCC1)[C@@H]2CO	nt	1	nt	nt	4	-9	nt
CC1(C)Cc2ccccc2C(Nn2cnnc2)=N1	3	-5	0	nt	-24	7	nt
COc1cccc2c1N1C(=O)c3c(C(=O)O)cccc3C1CC2(C)C (centres undefined)	101*	nt	3	nt	nt	-3	-1%
CN(C)Cc1cc(O)c(CN(C)C)cc1O	86*	-4	2	2	-19	nt	1%
CCn1c(O)c(N=NC(=O)CNC(=O)Cc2ccccc2)c2ccccc21	-2	0	2	-8	3	6	nt
